Shown are actives, neighbours in structure and some others; about 3.1% of the full set was active somewhere.
KCNQ1 block: inhibitors of human KCNQ1 potassium channel | P51787 | AID 2642 | hit rate 1.3% among 310,000 | B-score at 10 µM | CHO-K1 KCNQ1, FluxOR thallium flux fluorescence; active compounds read high;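 active means compounds whose thallium flux B-score, printed positive for inhibition, exceeds three library SD while starting fluorescence stays within three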;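 further: channel opened by potassium depolarization with thallium stimulus after 20 min compound exposure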
KCNK3 block: human KCNK3 channel inhibition, primary screen. CHO-KCNK3 thallium flux, FluxOR fluorescence; active compounds read low. B-score at 10 µM. hit rate 0.84% among 340,000. AID 602410;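 active means B-score under library mean minus 4 SD, starting fluorescence ratio at most library mean plus 5 SD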;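 further: more negative B-score means stronger inhibition of thallium flux through KCNK3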
KCNK9 inh: human KCNK9 channel inhibition; Q9NPC2; B-score at 10 µM; HEK293 KCNK9, FluxOR thallium flux fluorescence; active compounds read low; hit rate 1.2% among 310,000;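 active means ratio B-score over 3 SD below the library mean, with starting fluorescence within 5 SD of its mean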;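 further: negative B-score means less thallium flux so channel inhibition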
KCNQ1 pot: potentiators or activators of human KCNQ1 potassium channel; P51787; hit rate 0.35% among 310,000; AID 2648; B-score at 10 µM; CHO-K1 KCNQ1, thallium flux FluxOR fluorescence; active compounds read high;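 active means fluorescence ratio B-score, a plate-corrected score, at least three library SD, with initial intensity B-score within 5 SD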
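Material: CHO-K1 cells stably expressing KCNQ1. Medium: assay buffer for compound exposure, DMSO matched across wells. Reagent: K+/Tl+ depolarizing stimulus. Compound dosing: single-concentration screen. Times: 37 °C overnight plating, 90-min dark dye load, 20-min compound pretreatment. Technique: FluxOR Tl+ flux fluorescence.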
hERG rescue: hERG (human) protection from proarrhythmic block. hit rate 0.51% among 310,000. activation (rescue from dofetilide block), less the hit threshold, % at 10 µM. AID 1511. Q12809. CHO-hERG, FluxOR thallium flux, dofetilide IC70 present;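 active means activation above the mean of controls blocked by dofetilide plus 5 SD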;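 further: thallium influx through hERG after potassium depolarization seen as dye fluorescence rise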
KCNK3 inh conf: human KCNK3 channel inhibition, confirmation assay. ratio percent of control, % at 10 µM. hit rate 99% among 2,400. CHO-KCNK3 thallium flux, FluxOR fluorescence; 0% buffer, 100% carvedilol maximal block. shares compounds with KCNK3 block. AID 651638;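 active means ratio percent of control, averaged over triplicates, above buffer control mean plus 5 SD, cut at about 64% in these data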;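 further: ratio is the fluorescence rise from min to max over baseline after thallium stimulus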
KCNK3 uninduced: KCNK3 inhibitor counter-screen hit in non-induced cells; shares compounds with KCNK3 block; non-induced KCNK3 parental cells, FluxOR thallium flux; active compounds read low; thallium flux ratio (lower = more inhibition) at 10 µM; hit rate 40% among 2,400; AID 651747;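 active means thallium flux ratio, averaged over three wells, more than 5 SD below the buffer control mean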;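 further: host cells are CHO cells without KCNK3 induction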
A number is an active result; . = inactive; / = no result given.

SMILES	KCNQ1 block	KCNK3 block	KCNK9 inh	KCNQ1 pot	hERG rescue	KCNK3 inh conf	KCNK3 uninduced
COc1ccc(-c2nc(CN3CCN(Cc4ccccc4)CC3)c(C)o2)cc1	.	.	.	.	.	/	/
COc1ccc(NS(=O)(=O)c2ccc(C(=O)N(C)Cc3cccs3)cc2)cc1	/	.	/	/	/	/	/
C[C@H](CO)N1C[C@H](C)[C@@H](CN(C)C(=O)NC2CCCCC2)Oc2c(NC(=O)Nc3ccc(C(F)(F)F)cc3)cccc2C1=O	/	.	/	/	/	/	/
Cc1ccc(-n2nnnc2CN2CCCCC2)cc1	.	.	.	.	.	/	/
CNc1oc(-c2cccc3ccccc23)nc1C#N	.	.	.	.	.	/	/
COc1nc(-c2ccccc2)ccc1-c1noc(-c2ccccc2)n1	.	-12	.	.	.	99	.
O=C(Nc1ccc(Cl)cc1)c1cc(Br)ccc1OCC(=O)N1CCOCC1	.	-10.1	.	.	.	111.7	.
CSc1ccc(C2Nc3cccc4cccc(c34)N2)cc1	6	-8.84	.	.	.	111.7	.
O=C(CN1CCCN(S(=O)(=O)c2ccc(F)cc2)CC1)Nc1cccc(F)c1	.	-11.9	-6.7	.	.	92.3	.
COc1ccccc1C(C)Nc1nc(-c2cccnc2)nc2ccccc12 (centres undefined)	.	-11	.	.	.	125	.
O=c1c2cc(-c3ccccc3)sc2ncn1-n1cccc1	.	.	.	.	.	/	/
Cc1c(C=C(C#N)c2ccc([N+](=O)[O-])cc2)c(=O)n(-c2ccccc2)n1C	/	.	/	/	/	/	/
Cc1ccc(/C=C2/C(=O)ON=C2c2ccccc2)o1	.	-10	.	.	.	122.0	.
COCCOc1nc2c(c(=O)n(C)c(=O)n2C)n1Cc1cccc(OC)c1	.	-11	.	.	.	66	.
COc1ccc2c3c(cccc13)C(=O)CC2	.	.	.	.	.	/	/
Cc1cccc(-c2cc3nc4c(c(N5CCCC(O)C5)n3n2)CCC4)c1 (centres undefined)	.	-10	.	.	.	103	.
CCOC(=O)C1CCCN1C(=O)C1(NC(C)=O)CCCC1 (centres undefined)	/	.	/	/	/	/	/
O=C(COc1ccc(Br)cc1CNCCc1ccccc1)NCc1ccccc1	7	-11	.	.	.	102	.
COc1ccc2oc(C(=O)OCC(=O)Nc3ccc(C(=O)N(C)C)cc3)c(C)c2c1	.	.	.	.	.	/	/
CCN1C(=O)C(CC(=O)Nc2ccc(OC)cc2)N(CCc2ccc(F)cc2)C1=S (centres undefined)	.	-9	.	.	.	116	.
CC(=O)Nc1ccc(C(=O)c2ccccc2)cc1	.	.	.	.	.	/	/
COc1ccc2cc(C(=O)/C=C/c3cc(OC)c(O)c(OC)c3)ccc2c1	.	-9.8	.	.	.	131	0.13
Cn1c(N)c(C(=O)COC(=O)c2ccc(OC(F)F)cc2)c(=O)n(C)c1=O	/	.	/	/	/	/	/
O=C(NCCc1cn2ccccc2n1)c1cc(COc2ccc3ncccc3c2)on1	.	-14	.	.	.	130	.
Cc1ccc2nc(SCC(=O)OCc3ccccc3)nc(=O)n2c1	.	.	.	.	.	/	/
SMILES	KCNQ1 block	KCNK3 block	KCNK9 inh	KCNQ1 pot	hERG rescue	KCNK3 inh conf	KCNK3 uninduced
CC(=O)c1ccc(NC(=O)c2sc3nc(N4CCOCC4)c4c(c3c2N)CCCC4)cc1	.	.	.	.	.	/	/
CC(Cl)C(=O)NN=C(c1ccccc1)c1ccccc1 (centres undefined)	.	-8.91	.	.	.	93.7	.
COc1cc(OC)c(OC)cc1/C=C1\CC(C)C/C(=C\c2cc(OC)c(OC)cc2OC)C1=O (centres undefined)	8	-14	.	.	.	154	0.066
CCN(CC)c1ccc(/C=N/NC(=O)CNC(=O)C2COc3ccccc3O2)c(O)c1 (centres undefined)	.	.	.	.	.	/	/
CCC1(CC)NC(=O)N(CC(=O)OCc2nc3cc(C(=O)OC)ccc3c(=O)[nH]2)C1=O	/	.	/	/	/	/	/
COc1ccc(C)cc1-n1c(SCC(=O)Nc2cc(C)on2)nc2sc(C)c(C)c2c1=O	.	-11.2	.	.	.	128.0	.
O=C(NC(Cc1cccc(F)c1)C(=O)O)C1CCCCC1 (centres undefined)	/	.	/	/	/	/	/
O=C(Nc1ccccc1)c1cc(S(=O)(=O)NCc2ccncc2)ccc1Cl	.	.	.	.	.	/	/
CC1CCCCN1C(=O)NC1CC(=O)N(c2ccc3c(c2)OCCO3)C1 (centres undefined)	.	.	.	.	.	/	/
O=C(Nc1nc(-c2ccc3c(c2)OCO3)cs1)C1COc2ccccc2O1 (centres undefined)	.	-11.1	.	.	.	108.7	.
COCCC(=O)N1CCC(Oc2ccc(C(=O)NCc3nccn3C)cc2)CC1	.	.	.	.	.	/	/
CC1(c2ccc(NC(=O)c3ccccc3F)cc2)CC1(Cl)Cl (centres undefined)	.	.	.	.	.	/	/
CCOC(=O)c1c(NC(=O)CSc2nnnn2-c2ccc3c(c2)OCO3)sc(C)c1C	.	.	.	.	.	/	/
CCN(C(=O)CSc1nc2ccccc2c(=O)n1-c1cccc(C)c1)C1CCS(=O)(=O)C1 (centres undefined)	.	-11	.	.	.	100	.
Cc1cccc(-c2noc(CN(C(=O)c3c(-c4ccccc4Cl)noc3C)C(C)C)n2)c1	/	-11.6	/	/	/	113.3	.
O=S(=O)(Cc1ccccc1)NCCc1cccc(Cl)c1	.	.	.	.	.	/	/
Cc1ccc(C)c(C(=O)N(Cc2nc(-c3ccc(Cl)cc3)no2)C(C)C)c1	.	-8.84	.	.	.	115.0	.
CC(C)n1ncc2c(C(=O)Nc3cccc(C#N)c3)cc(C3CC3)nc21	/	-12	/	/	/	118	0.13
COc1ccc(C)cc1S(=O)(=O)N1CCN(c2cccc(C(F)(F)F)c2)CC1	.	-10	.	.	.	103	.
Cc1ccc(N2CC(C(=O)N(C)CC(=O)Nc3ccc(Cl)c(C(F)(F)F)c3)CC2=O)cc1 (centres undefined)	.	.	.	.	.	/	/
Cc1ccccc1NC(=S)N(CCc1c(C)[nH]c2ccc(F)cc12)Cc1cccnc1	.	.	.	.	.	/	/
COc1cccc(-c2nc(CS(=O)(=O)CC(=O)NC3CCC(C)CC3)c(C)o2)c1 (centres undefined)	.	-10	.	.	.	.	.
COc1ccc(OC)c(Nc2nc(NCc3ccco3)c3ccccc3n2)c1	.	-17	.	.	.	134	0.15
Cc1noc(C)c1S(=O)(=O)Nc1ccc2c(c1)CC(=O)N([C@H](C)CO)C[C@H](C)[C@H](CN(C)S(=O)(=O)c1ccc(F)cc1)O2	/	.	/	/	/	/	/
O=C(NNc1nc2c(F)cccc2s1)c1cc(=O)c2ccccc2o1	.	.	.	.	.	/	/
CCOC(=O)N1CCN(S(=O)(=O)c2ccc(C(=O)Nc3sc4c(c3C(N)=O)CCN(CC)C4)cc2)CC1	.	.	.	.	.	/	/
CCCN1C(=O)/C(=C/c2ccc(C)s2)SC1=Nc1ccc(OC)cc1	.	-9	.	.	.	114	.

Screening data from PubChem.
